“And” between values parts separate entries of the source, which are not always exact repeats. Equal entries are not always repeated. The source made the active and inactive calls. No cut-off for these calls is given here.
Tests used:
Histone deacetylase 1 = Histone deacetylase 1 (Homo sapiens, UniProt Q13547); assay: Inhibition of recombinant full length C-terminal FLAG-tagged/C-terminal His-tagged human HDAC1 using fluorogenic substrate by fluorescence assay
Procedure, shortened: (§1)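 Outsourced HDAC isozyme panel run under proprietary protocols. Each compound was tested at 10 μM and 5 μM, using HDAC substrate 3 at 10 μM, with fluorescence read-out. […] IC50 range was bracketed from % inhibition at the two concentrations.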

Histone deacetylase 2 [1] = molecular target: T1, Histone deacetylase 2 (Homo sapiens, UniProt Q92769); assay: Inhibition of full length recombinant human HDAC2 expressed in baculovirus expression system using fluorogenic peptide RHKK(Ac) as substrate by fluorescence assay
T1 sequence (Q92769 whole entry): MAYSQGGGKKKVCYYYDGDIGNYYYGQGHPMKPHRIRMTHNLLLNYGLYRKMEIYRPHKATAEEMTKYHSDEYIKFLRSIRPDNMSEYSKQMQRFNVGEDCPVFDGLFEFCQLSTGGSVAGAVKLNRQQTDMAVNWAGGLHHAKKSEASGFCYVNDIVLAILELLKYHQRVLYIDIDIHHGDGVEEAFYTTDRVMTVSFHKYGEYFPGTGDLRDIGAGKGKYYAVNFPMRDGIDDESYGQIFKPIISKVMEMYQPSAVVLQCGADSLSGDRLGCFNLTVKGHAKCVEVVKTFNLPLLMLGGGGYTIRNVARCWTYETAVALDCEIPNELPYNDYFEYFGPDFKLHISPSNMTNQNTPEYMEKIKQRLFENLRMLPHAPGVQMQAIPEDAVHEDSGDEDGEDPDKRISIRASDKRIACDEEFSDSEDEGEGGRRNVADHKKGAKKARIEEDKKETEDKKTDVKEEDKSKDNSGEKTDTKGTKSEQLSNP

HCT-116 = assay: Antiproliferative activity against human HCT116 cells assessed as reduction in cell viability after 72 hrs by MTS-PMS assay; type: functional
Procedure, shortened: (§2)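 MTS-PMS viability test. Cells were seeded at 3,000/well and left 24 h at 37 °C, 5% CO2, then exposed to compound for 72 h. Screening was at 50 μM for HCT116 and MCF-7 and […], with final DMSO ≤1%. MTS:PMS was mixed 20:1, added for 3 h, and absorbance read at 490 nm. At least two independent runs were done, each in triplicate.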

MCF7 = assay: Antiproliferative activity against human MCF7 cells assessed as reduction in cell viability after 72 hrs by MTS-PMS assay; conditions: MCF7, 72 h
MDA-MB-231 = assay: Antiproliferative activity against human MDA-MB-231 cells assessed as reduction in cell viability after 72 hrs by MTS-PMS assay; type: functional; conditions: MDA-MB-231, 72 h; procedure, shortened: as §2
MOLT-4 = assay: Antiproliferative activity against human MOLT4 cells assessed as reduction in cell viability after 70 hrs by Quanti-blue assay; type: functional
Procedure, shortened: (§3)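 Quanti-Blue viability kit. HuT-78 and Molt-4 cells were grown in RPMI-1640 and seeded at 10^5 cells/mL. Compounds were screened at 50 μM for 70 h, with detection reagent present for the final 2 h. Fluorescence was read at ex 530/em 590 nm. IC50 from dose-response came from linear regression. Three independent runs.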

HuT78 = assay: Antiproliferative activity against human HUT78 cells assessed as reduction in cell viability after 70 hrs by Quanti-blue assay; type: functional; procedure, shortened: as §3
[2] = Antiproliferative activity against human PBMC assessed as reduction in cell viability after 70 hrs by Quanti-blue assay; type: cell-based
Procedure, shortened: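 QB fluorescence viability assay; hPBMCs purified by density centrifugation from purchased human blood, stored frozen, resuspended in RPMI-1640 with 10% heat-inactivated FBS, HEPES, pyruvate, non-essential amino acids and BME; seeded at 10^6 cells/mL. Compounds at 50 μM, 70 h plus 2 h with detection reagent; λex 530/λem 590 nm. Three independent repeats.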

Histone deacetylase 2 [3] = molecular target: T1, Histone deacetylase 2; assay: Inhibition of recombinant full length C-terminal His-tagged human HDAC2 expressed in baculovirus expression system using fluorogenic substrate by fluorescence assay
[4] = Immunomodulatory activity in human TALL-104 cells assessed as effect on degranulation by measuring augmentation of CD3-stimulated anti-LAMP fluorescence at 100 uM preincubated for 30 mins followed by anti-LAMP addition and incubated for 50 mins in the dark by flow cytometric analysis relative to control; type: functional
[5] = molecular target: Histone deacetylase 3/Nuclear receptor corepressor 2 (HDAC3/NCoR2) (Homo sapiens, UniProt O15379); assay: Inhibition of recombinant full length C-terminal His-tagged human HDAC3/GST-tagged human Ncor2 (395 to 489 residues) expressed in baculovirus expression system using fluorogenic substrate by fluorescence assay; procedure, shortened: as §1
Histone deacetylase 3/Nuclear receptor corepressor 2 (HDAC3/NCoR2), sequence (O15379 whole entry, the tested form may be a part): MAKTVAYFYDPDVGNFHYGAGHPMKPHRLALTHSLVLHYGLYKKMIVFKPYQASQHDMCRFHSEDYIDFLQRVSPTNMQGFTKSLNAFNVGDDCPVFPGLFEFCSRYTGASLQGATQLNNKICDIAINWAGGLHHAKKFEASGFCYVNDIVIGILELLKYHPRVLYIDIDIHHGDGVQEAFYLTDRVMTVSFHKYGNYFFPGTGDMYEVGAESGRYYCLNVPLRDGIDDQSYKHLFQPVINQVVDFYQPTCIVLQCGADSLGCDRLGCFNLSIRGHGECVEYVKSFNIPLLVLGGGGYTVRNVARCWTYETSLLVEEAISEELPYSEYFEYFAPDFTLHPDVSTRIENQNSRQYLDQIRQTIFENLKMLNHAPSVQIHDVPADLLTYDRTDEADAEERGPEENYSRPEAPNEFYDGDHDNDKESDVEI
Histone deacetylase 3/Nuclear receptor corepressor 2 (HDAC3/NCoR2), sequence (Q9Y618 whole entry, further chain, the tested form may be a part): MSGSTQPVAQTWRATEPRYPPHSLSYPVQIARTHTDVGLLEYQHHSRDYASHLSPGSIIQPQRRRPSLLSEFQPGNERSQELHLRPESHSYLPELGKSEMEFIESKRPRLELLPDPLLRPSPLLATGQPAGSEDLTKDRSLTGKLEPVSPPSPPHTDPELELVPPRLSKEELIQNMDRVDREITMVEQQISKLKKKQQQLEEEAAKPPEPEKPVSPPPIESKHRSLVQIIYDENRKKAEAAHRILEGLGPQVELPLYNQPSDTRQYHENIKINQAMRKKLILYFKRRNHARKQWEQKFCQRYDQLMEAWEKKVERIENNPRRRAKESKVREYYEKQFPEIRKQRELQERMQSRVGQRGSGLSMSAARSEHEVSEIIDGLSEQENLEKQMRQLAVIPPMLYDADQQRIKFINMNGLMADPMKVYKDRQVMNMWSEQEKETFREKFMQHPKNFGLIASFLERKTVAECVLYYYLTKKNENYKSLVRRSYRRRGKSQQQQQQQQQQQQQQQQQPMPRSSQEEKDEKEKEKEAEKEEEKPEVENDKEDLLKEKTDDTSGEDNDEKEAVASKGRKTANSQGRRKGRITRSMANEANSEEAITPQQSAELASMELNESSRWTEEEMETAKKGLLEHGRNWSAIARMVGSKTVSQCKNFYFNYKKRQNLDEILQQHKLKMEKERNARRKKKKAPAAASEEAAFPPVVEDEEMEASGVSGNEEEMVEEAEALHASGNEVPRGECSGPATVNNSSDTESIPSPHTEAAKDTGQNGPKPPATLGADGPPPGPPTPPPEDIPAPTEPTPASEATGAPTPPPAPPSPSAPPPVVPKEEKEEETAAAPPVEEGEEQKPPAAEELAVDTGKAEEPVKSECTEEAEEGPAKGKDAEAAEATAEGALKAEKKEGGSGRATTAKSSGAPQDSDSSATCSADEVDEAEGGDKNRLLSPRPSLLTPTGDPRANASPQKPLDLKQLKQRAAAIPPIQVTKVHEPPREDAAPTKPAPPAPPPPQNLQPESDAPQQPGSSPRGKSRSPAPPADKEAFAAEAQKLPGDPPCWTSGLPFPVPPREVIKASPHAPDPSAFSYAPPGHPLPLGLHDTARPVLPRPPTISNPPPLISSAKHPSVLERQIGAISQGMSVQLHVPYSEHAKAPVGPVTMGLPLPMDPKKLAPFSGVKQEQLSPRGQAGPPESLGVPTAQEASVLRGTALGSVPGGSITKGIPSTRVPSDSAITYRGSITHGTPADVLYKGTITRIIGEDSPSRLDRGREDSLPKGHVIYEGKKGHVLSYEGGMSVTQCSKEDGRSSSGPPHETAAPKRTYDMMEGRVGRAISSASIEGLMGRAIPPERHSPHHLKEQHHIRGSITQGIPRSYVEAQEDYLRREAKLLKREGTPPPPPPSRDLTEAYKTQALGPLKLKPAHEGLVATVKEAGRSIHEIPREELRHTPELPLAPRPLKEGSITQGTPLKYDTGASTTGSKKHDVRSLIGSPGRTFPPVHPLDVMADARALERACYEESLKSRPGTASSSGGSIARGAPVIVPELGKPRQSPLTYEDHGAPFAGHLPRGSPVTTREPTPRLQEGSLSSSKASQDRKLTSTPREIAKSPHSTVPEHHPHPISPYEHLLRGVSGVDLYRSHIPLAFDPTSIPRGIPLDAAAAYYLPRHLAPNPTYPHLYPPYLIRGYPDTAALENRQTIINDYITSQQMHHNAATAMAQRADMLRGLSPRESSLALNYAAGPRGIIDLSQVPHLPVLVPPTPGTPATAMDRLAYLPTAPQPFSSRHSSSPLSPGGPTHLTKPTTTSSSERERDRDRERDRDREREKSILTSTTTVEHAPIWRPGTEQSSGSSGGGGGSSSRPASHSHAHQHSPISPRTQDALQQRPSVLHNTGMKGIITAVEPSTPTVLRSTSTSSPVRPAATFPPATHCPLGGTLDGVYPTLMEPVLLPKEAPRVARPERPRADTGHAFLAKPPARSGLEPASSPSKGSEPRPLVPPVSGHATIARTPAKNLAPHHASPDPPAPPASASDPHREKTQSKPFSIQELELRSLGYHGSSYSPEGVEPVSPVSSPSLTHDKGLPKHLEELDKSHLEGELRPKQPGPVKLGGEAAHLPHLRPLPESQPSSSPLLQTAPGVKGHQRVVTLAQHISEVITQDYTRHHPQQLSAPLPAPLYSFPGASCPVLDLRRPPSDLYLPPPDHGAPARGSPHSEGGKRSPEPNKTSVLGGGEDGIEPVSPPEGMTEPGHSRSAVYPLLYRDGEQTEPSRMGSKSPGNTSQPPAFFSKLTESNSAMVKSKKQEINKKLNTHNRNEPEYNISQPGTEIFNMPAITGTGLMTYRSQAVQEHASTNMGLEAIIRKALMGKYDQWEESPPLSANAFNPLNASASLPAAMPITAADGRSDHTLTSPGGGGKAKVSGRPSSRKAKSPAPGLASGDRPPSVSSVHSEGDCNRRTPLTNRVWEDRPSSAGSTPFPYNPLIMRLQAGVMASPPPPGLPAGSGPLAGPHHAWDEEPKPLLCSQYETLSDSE

Histone deacetylase 4 = Histone deacetylase 4 (Homo sapiens, UniProt P56524); assay: Inhibition of recombinant C-terminal His-tagged/N-terminal GST-tagged human HDAC4 (627 to 1084 residues) expressed in baculovirus expression system using fluorogenic substrate by fluorescence assay
Procedure, shortened: (§4)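 Outsourced HDAC isozyme panel run under proprietary protocols. Each compound was tested at 10 μM and 5 μM, using Class 2a HDAC substrate at 2 μM, with fluorescence read-out. […] IC50 range was bracketed from % inhibition at the two concentrations.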

Histone deacetylase 5 = Histone deacetylase 5 (Homo sapiens, UniProt Q9UQL6); assay: Inhibition of recombinant C-terminal His-tagged human HDAC5 catalytic domain (656 to 1122 residues) expressed in baculovirus expression system using fluorogenic substrate by fluorescence assay; procedure, shortened: as §4
Histone deacetylase 7 = Histone deacetylase 7 (Homo sapiens, UniProt Q8WUI4); assay: Inhibition of recombinant N-terminal GST-tagged human HDAC7 (518 to end residues) expressed in baculovirus expression system using fluorogenic substrate by fluorescence assay; procedure, shortened: as §4
Histone deacetylase 7, sequence (Q8WUI4 whole entry): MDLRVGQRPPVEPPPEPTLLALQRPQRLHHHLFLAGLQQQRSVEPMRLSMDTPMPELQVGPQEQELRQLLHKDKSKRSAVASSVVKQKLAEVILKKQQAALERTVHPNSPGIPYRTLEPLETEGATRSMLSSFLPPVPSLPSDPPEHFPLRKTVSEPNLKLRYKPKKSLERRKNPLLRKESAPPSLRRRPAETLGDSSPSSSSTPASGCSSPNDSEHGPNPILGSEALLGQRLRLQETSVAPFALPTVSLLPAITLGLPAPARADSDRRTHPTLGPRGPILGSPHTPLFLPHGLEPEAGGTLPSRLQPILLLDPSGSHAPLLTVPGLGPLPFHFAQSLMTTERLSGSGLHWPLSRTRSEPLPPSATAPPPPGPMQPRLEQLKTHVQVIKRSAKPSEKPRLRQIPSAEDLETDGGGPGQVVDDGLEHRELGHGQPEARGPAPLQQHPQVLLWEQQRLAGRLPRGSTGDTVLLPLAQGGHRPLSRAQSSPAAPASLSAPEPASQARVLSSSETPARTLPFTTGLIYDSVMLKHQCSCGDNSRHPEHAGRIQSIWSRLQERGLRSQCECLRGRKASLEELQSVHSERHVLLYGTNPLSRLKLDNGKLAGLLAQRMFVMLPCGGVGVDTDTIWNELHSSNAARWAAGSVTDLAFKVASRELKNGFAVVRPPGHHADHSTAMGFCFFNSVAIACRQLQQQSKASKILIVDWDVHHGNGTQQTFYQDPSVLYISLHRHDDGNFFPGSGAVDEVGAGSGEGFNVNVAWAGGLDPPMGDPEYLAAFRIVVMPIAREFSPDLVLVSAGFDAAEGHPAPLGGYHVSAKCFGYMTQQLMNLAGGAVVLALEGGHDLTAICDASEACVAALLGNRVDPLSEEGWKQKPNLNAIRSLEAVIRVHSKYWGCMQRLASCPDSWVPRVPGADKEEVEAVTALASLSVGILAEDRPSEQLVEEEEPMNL

Histone deacetylase 8 = Histone deacetylase 8 (Homo sapiens, UniProt Q9BY41); assay: Inhibition of recombinant full length C-terminal His-tagged human HDAC8 expressed in baculovirus expression system using fluorogenic substrate by fluorescence assay; procedure, shortened: as §4
Histone deacetylase 9 = Histone deacetylase 9 (Homo sapiens, UniProt Q9UKV0); assay: Inhibition of recombinant C-terminal His-tagged human HDAC9 (604 to 1066 residues) expressed in baculovirus expression system using fluorogenic substrate by fluorescence assay; procedure, shortened: as §4
[6] = molecular target: Polyamine deacetylase HDAC10 (Homo sapiens, UniProt Q969S8); assay: Inhibition of recombinant N-terminal FLAG-tagged human HDAC10 (2 to 631 residues) expressed in baculovirus expression system using fluorogenic substrate by fluorescence assay; procedure, shortened: as §1
Histone deacetylase 11 = Histone deacetylase 11 (Homo sapiens, UniProt Q96DB2); assay: Inhibition of full length recombinant human HDAC11 expressed in baculovirus expression system using fluorogenic substrate by fluorescence assay; procedure, shortened: as §4
[7] = molecular target: Protein deacetylase HDAC6 (Homo sapiens, UniProt Q9UBN7); assay: Inhibition of recombinant full length N-terminal GST-tagged human HDAC6 expressed in baculovirus expression system using fluorogenic substrate by fluorescence assay; procedure, shortened: as §1
[8] = molecular target: NAD-dependent protein deacetylase sirtuin-1 (Homo sapiens) (UniProt Q96EB6); assay: Inhibition of SIRT1 (unknown origin) at 10 uM
[9] = molecular target: NAD-dependent protein deacetylase sirtuin-2 (Homo sapiens) (UniProt Q8IXJ6); assay: Inhibition of SIRT2 (unknown origin) at 10 uM
[10] = molecular target: NAD-dependent protein deacetylase sirtuin-3, mitochondrial (Homo sapiens) (UniProt Q9NTG7); assay: Inhibition of SIRT3 (unknown origin) at 10 uM
[11] = molecular target: DNA (cytosine-5)-methyltransferase 1 (Homo sapiens) (UniProt P26358); assay: Inhibition of DNMT1 (unknown origin) at 10 uM
[12] = molecular target: T2, DNMT3A2/3L complex (Homo sapiens) (UniProt Q9Y6K1+Q9UJW3); assay: Inhibition of DNMT3A/3L (unknown origin) at 10 uM; type: protein-complex assay
[13] = molecular target: T3, DNMT3B-DNMT3L complex (Homo sapiens) (UniProt Q9UBC3+Q9UJW3); assay: Inhibition of DNMT3B/3L (unknown origin) at 10 uM; type: protein-complex assay
[14] = molecular target: NAD-dependent protein deacetylase sirtuin-1 (Homo sapiens) (UniProt Q96EB6); assay: Inhibition of SIRT1 (unknown origin) at 5 uM
[15] = molecular target: NAD-dependent protein deacetylase sirtuin-2 (Homo sapiens) (UniProt Q8IXJ6); assay: Inhibition of SIRT2 (unknown origin) at 5 uM
[16] = molecular target: NAD-dependent protein deacetylase sirtuin-3, mitochondrial (Homo sapiens) (UniProt Q9NTG7); assay: Inhibition of SIRT3 (unknown origin) at 5 uM
[17] = molecular target: DNA (cytosine-5)-methyltransferase 1 (Homo sapiens) (UniProt P26358); assay: Inhibition of DNMT1 (unknown origin) at 5 uM
[18] = molecular target: T2, DNMT3A2/3L complex (Homo sapiens); assay: Inhibition of DNMT3A/3L (unknown origin) at 5 uM; type: protein-complex assay
[19] = molecular target: T3, DNMT3B-DNMT3L complex (Homo sapiens); assay: Inhibition of DNMT3B/3L (unknown origin) at 5 uM; type: protein-complex assay
[20] = molecular target: NAD-dependent protein deacylase sirtuin-5, mitochondrial (Homo sapiens) (UniProt Q9NXA8); assay: Inhibition of SIRT5 (unknown origin) at 5 to 10 uM

Histone deacetylase 1, sequence (Q13547 whole entry): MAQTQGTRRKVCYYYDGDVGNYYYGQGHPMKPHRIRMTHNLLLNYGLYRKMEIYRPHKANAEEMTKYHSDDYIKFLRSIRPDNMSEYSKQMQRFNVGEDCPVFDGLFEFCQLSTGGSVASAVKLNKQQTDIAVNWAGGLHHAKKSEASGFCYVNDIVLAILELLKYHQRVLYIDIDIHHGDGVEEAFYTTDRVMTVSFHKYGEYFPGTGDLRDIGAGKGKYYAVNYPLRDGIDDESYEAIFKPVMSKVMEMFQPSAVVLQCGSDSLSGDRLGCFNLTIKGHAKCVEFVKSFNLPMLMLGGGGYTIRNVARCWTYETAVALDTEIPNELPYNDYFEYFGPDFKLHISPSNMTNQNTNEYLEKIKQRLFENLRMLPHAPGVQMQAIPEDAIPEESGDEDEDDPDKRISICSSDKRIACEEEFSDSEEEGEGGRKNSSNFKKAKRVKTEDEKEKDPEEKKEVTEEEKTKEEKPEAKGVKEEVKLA

Structure (SMILES) | IC50 (Histone deacetylase 1) | IC50 (Histone deacetylase 2 [1]) | GI50 (HCT-116; Homo sapiens, HCT-116, 72 h) | GI50 (MCF7) | GI50 (MDA-MB-231) | GI50 (MOLT-4; Homo sapiens, MOLT-4, 70 h) | GI50 (HuT78; Homo sapiens, HuT78, 70 h) | GI50 at 70 h [2] | IC50 (Histone deacetylase 2 [3]) | Activity [4] | IC50 [5] | IC50 (Histone deacetylase 4) | IC50 (Histone deacetylase 5) | IC50 (Histone deacetylase 7) | IC50 (Histone deacetylase 8) | IC50 (Histone deacetylase 9) | IC50 [6] | IC50 (Histone deacetylase 11) | IC50 [7] | also measured
O=C(CCCC(=O)NCCc1ccccc1)NO | 5 to 10 µM | > 1000 nM | > 50 µM | > 50 µM | > 50 µM | > 50 µM | > 50 µM | > 50 µM | 5 to 10 µM | 113% | 5 to 10 µM | 5 to 10 µM | > 10 µM | > 10 µM | 5 to 10 µM | 5 to 10 µM | 5 to 10 µM | 5 to 10 µM | < 5 µM | 
CCOC(=O)NCCCC(=O)NCCc1ccccc1 | 5 to 10 µM | > 1000 nM |  | > 50 µM | > 50 µM |  | > 50 µM | > 50 µM | 5 to 10 µM | 77% | 5 to 10 µM | 5 to 10 µM | 5 to 10 µM | 5 to 10 µM | 5 to 10 µM | 5 to 10 µM | 5 to 10 µM | 5 to 10 µM | 5 to 10 µM | GI50 (HCT-116): > 50 µM and 17.2 µM; GI50 (MOLT-4): > 50 µM and 7.8 µM; GI50 (HuT78): 36 µM; inhibition [8]: inactive; inhibition [9]: inactive; inhibition [10]: inactive; inhibition [11]: inactive; inhibition [12]: inactive; inhibition [13]: inactive; inhibition [14]: inactive; inhibition [15]: inactive; inhibition [16]: inactive; inhibition [17]: inactive; inhibition [18]: inactive; inhibition [19]: inactive; inhibition [20]: inactive
CCOC(=O)NCC(=O)NCCc1ccccc1 |  | > 1000 nM | > 50 µM | > 50 µM | > 50 µM | > 50 µM | > 50 µM | > 50 µM |  | 86% |  |  |  |  |  |  |  |  |  | 
CCOC(=O)NCC(=O)NCCCCc1ccccc1 |  | > 1000 nM | > 50 µM | > 50 µM | > 50 µM | > 50 µM | > 50 µM | > 50 µM |  | 81% |  |  |  |  |  |  |  |  |  | 
